Values after ≈ are worked out from the molar mass of the structure shown.
What was measured:
Format in all cases: functional
[1] = tested on: Klebsiella pneumoniae; experiment: Antibacterial activity against Klebsiella pneumoniae 10-2 after 18 to 24 hrs by NCCLS method
Procedure, shortened: (§1)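 Standard NCCLS (M100-S11) MIC testing against Gram-positive and Gram-negative strains. Plates were incubated at 35 °C for 18–24 h. The MIC was read as the lowest concentration giving complete inhibition of visible bacterial growth.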

[2] = tested on: Klebsiella pneumoniae; experiment: Antibacterial activity against extended spectrum beta-lactamases producing Klebsiella pneumoniae 10-1 after 18 to 24 hrs by NCCLS method; procedure, shortened: as §1
[3] = tested on: Staphylococcus epidermidis; experiment: Antibacterial activity against methicillin-sensitive Staphylococcus epidermidis 10-15 after 18 to 24 hrs by NCCLS method
Procedure, shortened: (§2)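 Incubated at 35 °C for 18–24 h under NCCLS (M100-S11) standards. MIC was read as the lowest concentration giving complete inhibition of visible bacterial growth.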

[4] = tested on: Staphylococcus aureus; experiment: Antibacterial activity against methicillin-sensitive Staphylococcus aureus 10-11 after 18 to 24 hrs by NCCLS method; procedure, shortened: as §1
[5] = tested on: Escherichia coli; experiment: Antibacterial activity against extended spectrum beta-lactamases producing Escherichia coli 10-4 after 18 to 24 hrs by NCCLS method; procedure, shortened: as §1
[6] = tested on: Pseudomonas aeruginosa; experiment: Antibacterial activity against Pseudomonas aeruginosa 10-9 after 18 to 24 hrs by NCCLS method; procedure, shortened: as §1
[7] = tested on: Staphylococcus aureus; experiment: Antibacterial activity against methicillin-resistant Staphylococcus aureus 10-15 after 18 to 24 hrs by NCCLS method; procedure, shortened: as §2
[8] = tested on: Streptococcus pneumoniae; experiment: Antibacterial activity against Streptococcus pneumoniae 10-6 after 18 to 24 hrs by NCCLS method; procedure, shortened: as §1
[9] = tested on: Escherichia coli; experiment: Antibacterial activity against Escherichia coli ATCC 25922 after 18 to 24 hrs by NCCLS method; procedure, shortened: as §1
[10] = tested on: Escherichia coli; experiment: Antibacterial activity against Escherichia coli 10-2 after 18 to 24 hrs by NCCLS method; procedure, shortened: as §1
[11] = tested on: Pseudomonas aeruginosa; experiment: Antibacterial activity against Pseudomonas aeruginosa 10-12 after 18 to 24 hrs by NCCLS method; procedure, shortened: as §1
[12] = tested on: Mycobacterium tuberculosis; experiment: Antimycobacterial activity against Mycobacterium tuberculosis H37Rv ATCC 27294 by microplate alamar blue assay
Procedure, shortened: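 Microplate Alamar Blue fluorescence assay on strain H37Rv ATCC 27294. MIC was the lowest concentration cutting fluorescence by ≥90% against the mean of replicate bacterium-only controls.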

[13] = tested on: Staphylococcus epidermidis; experiment: Antibacterial activity against methicillin-resistant Staphylococcus epidermidis 10-13 after 18 to 24 hrs by NCCLS method; procedure, shortened: as §2
[14] = tested on: Escherichia coli; experiment: Antibacterial activity against extended spectrum beta-lactamases producing Escherichia coli 10-2 after 18 to 24 hrs by NCCLS method; procedure, shortened: as §1
[15] = tested on: Klebsiella pneumoniae; experiment: Antibacterial activity against Klebsiella pneumoniae 10-3 after 18 to 24 hrs by NCCLS method; procedure, shortened: as §1
[16] = tested on: Klebsiella pneumoniae; experiment: Antibacterial activity against extended spectrum beta-lactamases producing Klebsiella pneumoniae 10-3 after 18 to 24 hrs by NCCLS method; procedure, shortened: as §1
[17] = tested on: Escherichia coli; experiment: Antibacterial activity against Escherichia coli 10-3 after 18 to 24 hrs by NCCLS method; procedure, shortened: as §1
[18] = tested on: Enterococcus faecium; experiment: Antibacterial activity against Enterococcus faecium 10-6 after 18 to 24 hrs by NCCLS method; procedure, shortened: as §1
[19] = tested on: Escherichia coli; experiment: Antibacterial activity against Escherichia coli 10-1 after 18 to 24 hrs by NCCLS method; procedure, shortened: as §1
[20] = tested on: Staphylococcus aureus; experiment: Antibacterial activity against Staphylococcus aureus ATCC 2592 after 18 to 24 hrs by NCCLS method; procedure, shortened: as §1
[21] = tested on: Pseudomonas aeruginosa; experiment: Antibacterial activity against Pseudomonas aeruginosa 10-20 after 18 to 24 hrs by NCCLS method; procedure, shortened: as §1
[22] = tested on: Enterococcus faecalis; experiment: Antibacterial activity against Enterococcus faecalis 10-7 after 18 to 24 hrs by NCCLS method; procedure, shortened: as §1
[23] = tested on: Pseudomonas aeruginosa; experiment: Antibacterial activity against Pseudomonas aeruginosa 10-18 after 18 to 24 hrs by NCCLS method; procedure, shortened: as §1
[24] = tested on: Staphylococcus aureus; experiment: Antibacterial activity against methicillin-resistant Staphylococcus aureus 10-11 after 18 to 24 hrs by NCCLS method; procedure, shortened: as §2
[25] = tested on: Pseudomonas aeruginosa; experiment: Antibacterial activity against Pseudomonas aeruginosa 10-15 after 18 to 24 hrs by NCCLS method; procedure, shortened: as §1
[26] = tested on: Staphylococcus epidermidis; experiment: Antibacterial activity against methicillin-resistant Staphylococcus epidermidis 10-10 after 18 to 24 hrs by NCCLS method; procedure, shortened: as §2
[27] = tested on: Enterococcus faecalis; experiment: Antibacterial activity against Enterococcus faecalis 10-5 after 18 to 24 hrs by NCCLS method; procedure, shortened: as §1
[28] = tested on: Staphylococcus aureus; experiment: Antibacterial activity against methicillin-sensitive Staphylococcus aureus 10-14 after 18 to 24 hrs by NCCLS method; procedure, shortened: as §1
[29] = tested on: Enterococcus faecium; experiment: Antibacterial activity against Enterococcus faecium 10-9 after 18 to 24 hrs by NCCLS method; procedure, shortened: as §1
[30] = tested on: Escherichia coli; experiment: Antibacterial activity against extended spectrum beta-lactamases producing Escherichia coli 10-3 after 18 to 24 hrs by NCCLS method; procedure, shortened: as §1
[31] = tested on: Pseudomonas aeruginosa; experiment: Antibacterial activity against Pseudomonas aeruginosa 10-5 after 18 to 24 hrs by NCCLS method; procedure, shortened: as §1
[32] = tested on: Klebsiella pneumoniae; experiment: Antibacterial activity against extended spectrum beta-lactamases producing Klebsiella pneumoniae 10-2 after 18 to 24 hrs by NCCLS method; procedure, shortened: as §1
[33] = tested on: Staphylococcus aureus; experiment: Antibacterial activity against methicillin-resistant Staphylococcus aureus 10-13 after 18 to 24 hrs by NCCLS method; procedure, shortened: as §2
[34] = tested on: Staphylococcus aureus; experiment: Antibacterial activity against methicillin-sensitive Staphylococcus aureus 10-13 after 18 to 24 hrs by NCCLS method; procedure, shortened: as §1
[35] = tested on: Streptococcus pneumoniae; experiment: Antibacterial activity against Streptococcus pneumoniae 10-1 after 18 to 24 hrs by NCCLS method; procedure, shortened: as §1
[36] = tested on: Staphylococcus epidermidis; experiment: Antibacterial activity against methicillin-sensitive Staphylococcus epidermidis 10-11 after 18 to 24 hrs by NCCLS method; procedure, shortened: as §1
[37] = tested on: Klebsiella pneumoniae; experiment: Antibacterial activity against Klebsiella pneumoniae 10-4 after 18 to 24 hrs by NCCLS method; procedure, shortened: as §1
[38] = tested on: Enterococcus faecalis; experiment: Antibacterial activity against Enterococcus faecalis 10-6 after 18 to 24 hrs by NCCLS method; procedure, shortened: as §1

SMILES	MIC [1] [µg/mL]	MIC [2] [µg/mL]	MIC [3] [µg/mL]	MIC [4] [µg/mL]	MIC [5] [µg/mL]	MIC [6] [µg/mL]	MIC [7] [µg/mL]	MIC [8] [µg/mL]	MIC [9] [µg/mL]	MIC [10] [µg/mL]	MIC [11] [µg/mL]	MIC [12] [µg/mL]	MIC [13] [µg/mL]	MIC [14] [µg/mL]	MIC [15] [µg/mL]	MIC [16] [µg/mL]	MIC [17] [µg/mL]	MIC [18] [µg/mL]	MIC [19] [µg/mL]	MIC [20] [µg/mL]	other results
COc1cc(CN2CCN(c3cc4c(cc3F)c(=O)c(C(=O)O)cn4C3CC3)CC2)cc(OC)c1OC	> 128	> 128	32 (≈ 62.6 µM)	0.25 (≈ 0.489 µM)	> 128	32 (≈ 62.6 µM)	32 (≈ 62.6 µM)	64 (≈ 125 µM)	1 (≈ 1.95 µM)	32 (≈ 62.6 µM)	32 (≈ 62.6 µM)	32 (≈ 62.6 µM)	32 (≈ 62.6 µM)	> 128	32 (≈ 62.6 µM)	> 128	> 128	4 (≈ 7.82 µM)	> 128	0.25 (≈ 0.489 µM)	MIC [21]: 64 µg/mL (≈ 125 µM); MIC [22]: 64 µg/mL (≈ 125 µM); MIC [23]: 128 µg/mL (≈ 250 µM); MIC [24]: 64 µg/mL (≈ 125 µM); MIC [25]: 64 µg/mL (≈ 125 µM); MIC [26]: 32 µg/mL (≈ 62.6 µM); MIC [27]: 8 µg/mL (≈ 15.6 µM); MIC [28]: 0.25 µg/mL (≈ 0.489 µM); MIC [29]: 32 µg/mL (≈ 62.6 µM); MIC [30]: > 128 µg/mL; MIC [31]: 32 µg/mL (≈ 62.6 µM); MIC [32]: > 128 µg/mL; MIC [33]: 128 µg/mL (≈ 250 µM); MIC [34]: 0.5 µg/mL (≈ 0.977 µM); MIC [35]: 4 µg/mL (≈ 7.82 µM); MIC [36]: 0.5 µg/mL (≈ 0.977 µM); MIC [37]: > 128 µg/mL; MIC [38]: 64 µg/mL (≈ 125 µM)
O=C(O)c1cn(C2CC2)c2cc(N3CCN(Cc4ccc(OCc5ccccc5)cc4)CC3)c(F)cc2c1=O	> 128	> 128	32 (≈ 60.7 µM)	0.25 (≈ 0.474 µM)	> 128	32 (≈ 60.7 µM)	128 (≈ 243 µM)	32 (≈ 60.7 µM)	1 (≈ 1.9 µM)	32 (≈ 60.7 µM)	32 (≈ 60.7 µM)	32 (≈ 60.7 µM)	32 (≈ 60.7 µM)	> 128	32 (≈ 60.7 µM)	> 128	> 128	8 (≈ 15.2 µM)	> 128	4 (≈ 7.58 µM)	MIC [21]: 32 µg/mL (≈ 60.7 µM); MIC [22]: 32 µg/mL (≈ 60.7 µM); MIC [23]: 64 µg/mL (≈ 121 µM); MIC [24]: 32 µg/mL (≈ 60.7 µM); MIC [25]: 128 µg/mL (≈ 243 µM); MIC [26]: 16 µg/mL (≈ 30.3 µM); MIC [27]: 8 µg/mL (≈ 15.2 µM); MIC [28]: 0.5 µg/mL (≈ 0.948 µM); MIC [29]: 32 µg/mL (≈ 60.7 µM); MIC [30]: > 128 µg/mL; MIC [31]: 16 µg/mL (≈ 30.3 µM); MIC [32]: > 128 µg/mL; MIC [33]: 128 µg/mL (≈ 243 µM); MIC [34]: 0.5 µg/mL (≈ 0.948 µM); MIC [35]: 8 µg/mL (≈ 15.2 µM); MIC [36]: 1 µg/mL (≈ 1.9 µM); MIC [37]: > 128 µg/mL; MIC [38]: 64 µg/mL (≈ 121 µM)

Reference: ChEMBL document CHEMBL2157880, “Synthesis, antimycobacterial and antibacterial activity of ciprofloxacin derivatives containing a N-substituted benzyl moiety” (2012)
